From ChEMBL document CHEMBL4425130, “Macrocyclic Prodrugs of a Selective Nonpeptidic Direct Thrombin Inhibitor Display High Permeability, Efficient Bioconversion but Low Bioavailability” (J Med Chem, 2016)
≈ marks a conversion by molar mass, not a printed value.

Tests used:
[1] = Apparent permeability across apical to basolateral side in human Caco2 cells at 10 uM after 45 to 120 mins by ultraperformance LC/MS/MS method; conditions: Caco-2
[2] = Efflux ratio of apparent permeability across basolateral to apical over apical to basolateral side in human Caco2 cells at 10 uM after 45 to 120 mins by ultraperformance LC/MS/MS method; conditions: Caco-2
[3] = Prodrug conversion in rat hepatocytes assessed as esterase-mediated 3-((3-(2-(2-(Aminomethyl)-5-chlorobenzylamino)-2-oxoethyl)-4-methyl-2-oxo-5,6-dihydropyridin-1(2H)-ylamino)methyl)benzoic acid formation at 4 uM after 40 mins by ultraperformance liquid chromatographic method; format: ADME, cell-based
physchem = conditions: 1-octanol/phosphate buffer, pH 7.4
[4] = Prodrug conversion in human liver microsomes assessed as 3-((3-(2-(2-(Aminomethyl)-5-chlorobenzylamino)-2-oxoethyl)-4-methyl-2-oxo-5,6-dihydropyridin-1(2H)-ylamino)methyl)benzoic acid formation in presence of NADPH; format: ADME, Microsome
[5] = Prodrug conversion in human plasma assessed as esterase-mediated metabolite formation after 4 hrs; format: ADME, cell-free
[6] = Prodrug conversion in human liver microsomes assessed as 3-((3-(2-(2-(Aminomethyl)-5-chlorobenzylamino)-2-oxoethyl)-4-methyl-2-oxo-5,6-dihydropyridin-1(2H)-ylamino)methyl)benzoic acid formation in absence of NADPH; format: ADME, Microsome
[7] = Solubility of the compound in phosphate buffer at pH 7.4 at 25 degC after 24 hrs by ultraperformance LC/MS/MS method
Prothrombin = Prothrombin (Homo sapiens, UniProt P00734); experiment: Inhibition of human alpha-thrombin using S-2366 as substrate after 40 mins
[8] = Prodrug conversion in human hepatocytes assessed as esterase-mediated formaldehyde formation at 4 uM after 40 mins by ultraperformance liquid chromatographic method; format: ADME, cell-based; conditions: isolated protein
Method in brief: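 Cryopreserved human hepatocytes at 10^6 viable cells/mL, thawed and pre-warmed 10 min at 37 °C. Compound added from CH3CN stock at 4 µM final. Incubated 40 min, then quenched in cold CH3CN, with compound-free incubations as blanks. Metabolites assigned by LC-MS product ion spectra.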

Serine protease 1 = Serine protease 1 (Homo sapiens, UniProt P07477); experiment: Inhibition of human trypsin 1 using S-2222 as substrate preincubated for 300 secs followed by substrate addition measured after 40 mins
Method in brief: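 Human proteases assayed at one substrate concentration with ten inhibitor concentrations at 37 °C, ≤1.3% DMSO, in an enzyme-specific Tris-HCl pH 7.4 buffer. Enzyme and inhibitor preincubated 300 s, then substrate added; absorbance read at 405 nm after 40 min. IC50 converted to Ki by IC50 = Ki(1+S/KM), using KM measured under assay conditions.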

[9] = Bioavailability in Han Wistar rat assessed as 3-((3-(2-(2-(Aminomethyl)-5-chlorobenzylamino)-2-oxoethyl)-4-methyl-2-oxo-5,6-dihydropyridin-1(2H)-ylamino)methyl)benzoic acid formation at 1 umol/kg administered intraduodenally by LC-MS/MS method; format: ADME, organism-based; conditions: in vivo, other
Method in brief: (§1)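 Male Han Wistar rats, cannulated in the carotid artery for sampling and the jugular vein for i.v. dosing, one week before the study (two days before for intraduodenal dosing). Single doses: 0.5 µmol/kg i.v., or 1 µmol/kg by gavage or intraduodenally. Vehicles were 5% mannitol in water or DMA:TEG:water (1:1:1). Plasma sampled up to 24 h and analysed by LC-MS/MS. Non-compartmental analysis; means of n=3, with F from mean AUCinf.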

[10] = Oral bioavailability in Han Wistar rat assessed as 3-((3-(2-(2-(Aminomethyl)-5-chlorobenzylamino)-2-oxoethyl)-4-methyl-2-oxo-5,6-dihydropyridin-1(2H)-ylamino)methyl)benzoic acid formation at 1 umol/kg administered via gavage by LC-MS/MS method; format: ADME, organism-based; conditions: in vivo; method in brief: as §1
[11] = Apparent terminal half life in Han Wistar rat at 1 umol/kg administered intraduodenally by LC-MS/MS method; format: ADME; conditions: in vivo, read-out: betat1/2(app) (converted); method in brief: as §1
[12] = AUCinfinity in Han Wistar rat assessed as 3-((3-(2-(2-(Aminomethyl)-5-chlorobenzylamino)-2-oxoethyl)-4-methyl-2-oxo-5,6-dihydropyridin-1(2H)-ylamino)methyl)benzoic acid formation at 1 umol/kg, po administered via gavage by LC-MS/MS method; format: ADME, organism-based; parameters: dose 1 umol/kg, time infinity, route oral; conditions: in vivo; method in brief: as §1
[13] = AUCinfinity in Han Wistar rat assessed as 3-((3-(2-(2-(Aminomethyl)-5-chlorobenzylamino)-2-oxoethyl)-4-methyl-2-oxo-5,6-dihydropyridin-1(2H)-ylamino)methyl)benzoic acid formation at 1 umol/kg administered intraduodenally by LC-MS/MS method; format: ADME; parameters: dose 1 umol/kg, route intraduodenal, time infinity; conditions: in vivo, other; method in brief: as §1
[14] = Cmax in Han Wistar rat at 1 umol/kg, po administered via gavage by LC-MS/MS method; format: ADME, organism-based; parameters: dose 1 umol/kg, route oral; conditions: in vivo; method in brief: as §1
[15] = Cmax in Han Wistar rat at 1 umol/kg administered intraduodenally by LC-MS/MS method; format: ADME; parameters: dose 1 umol/kg, route intraduodenal; conditions: in vivo; method in brief: as §1
[16] = Apparent terminal half life in Han Wistar rat at 1 umol/kg, po administered via gavage by LC-MS/MS method; format: ADME, organism-based; conditions: in vivo, read-out: betat1/2(app) (converted); method in brief: as §1
[17] = Drug level in rat hepatocytes treated with Methyl 3-(((3-(2-((5-Chloro-2-(((methoxycarbonyl)amino)-methyl)benzyl)amino)-2-oxoethyl)-4-methyl-2-oxo-5,6-dihydropyridin-1(2H)-yl)amino)methyl)benzoate assessed as esterase-mediated compound formation at 4 uM after 40 mins by ultraperformance liquid chromatographic method; format: ADME, cell-based; conditions: isolated protein

Chain of Serine protease 1 (P07477 whole entry): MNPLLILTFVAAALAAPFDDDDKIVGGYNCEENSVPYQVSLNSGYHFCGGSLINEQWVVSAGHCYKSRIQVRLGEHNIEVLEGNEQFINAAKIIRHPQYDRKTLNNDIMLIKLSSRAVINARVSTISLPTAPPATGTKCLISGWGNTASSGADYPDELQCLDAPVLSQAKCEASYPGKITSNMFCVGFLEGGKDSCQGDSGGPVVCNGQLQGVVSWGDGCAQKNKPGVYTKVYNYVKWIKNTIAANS

Compound | Papp A→B at 10 µM [1] | efflux ratio at 10 µM [2] | Drug metabolism [3] | logD at 3 h (physchem) | Drug metabolism [4] | Drug metabolism [5] | Drug metabolism [6] | solubility at 24 h [7] | Ki (Prothrombin) | Drug metabolism [8] | Ki (Serine protease 1) | F [9] | F [10] | half-life [11] | AUC [12] | AUC [13] | Cmax [14] | Cmax [15] | half-life [16] | Drug metabolism [17]
CC1=C2CC(=O)NCc3cc(Cl)ccc3CNC(=O)OC(C)OC(=O)c3cccc(c3)CNN(CC1)C2=O (stereo not drawn) | 45 ×10⁻⁶ cm/s | 4.8 | Metabolite_Detected | 2.6 | Metabolite_Detected | Metabolite_Notdetected | Metabolite_Detected | 340 µM (≈ 184 µg/mL) | – | – | – | – | – | – | – | – | – | – | – | –
CC1=C2CC(=O)NCc3cc(Cl)ccc3CNC(=O)OCOC(=O)c3cccc(c3)CNN(CC1)C2=O | 48 ×10⁻⁶ cm/s | 5.6 | Metabolite_Detected | 2.3 | Metabolite_Detected | Metabolite_Notdetected | Metabolite_Detected | 120 µM (≈ 63.2 µg/mL) | 200 nM | Metabolite_Detected | > 5.4 µM | 1.6% | 2.5% | 6.6 min | 0.0127 µmol·h/L | 8.1 nM·h | 11 nM | 108 nM | 67.2 min | –
CC1=C(CC(=O)NCc2cc(Cl)ccc2CNC(=O)OC(C)(C)C)C(=O)N(NCc2cccc(C(=O)O)c2)CC1 | – | – | – | – | – | – | – | – | – | – | – | – | – | – | – | – | – | – | – | Metabolite_Detected
